# Calb biofilm kill: clotrimazole potentiators killing Candida biofilms, primary screen, with clotrimazole, Alamar Blue; AID 834, 2007; C. albicans biofilm + clotrimazole; 0.14% of 85,000 active; inhibition, % at 6 µM;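 active = inhibition above 20%; inactive = inhibition below 20%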;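 note: preformed 24 hr biofilms exposed to compound for 48 hr; 0% = biofilm without compound and 100% = blank killed by clotrimazole plus chlorhexidine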
# AP ELISA ortho: alternative complement pathway inhibitors, primary screen, biochemical, ELISA, human serum, orthogonally pooled compounds | 0.08% of 62,000 active | LPS-coated ELISA, C3 deposition; tested in compound mixtures | inhibition, % at 5 µM;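 active = inhibition above 30% in each of the two pooled mixtures holding the compound, so the lower value exceeds 30%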;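 note: 0% = serum in Mg-EGTA without compound and 100% = EDTA serum blank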
#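 Medium: diluted human serum in Mg2+-EGTA GVB++. Assay system: human serum complement alternative pathway, C3 deposition onto LPS. Also added: Plate-bound LPS. Technique: Anti-C3 ELISA, OD 450 nm. Measure: percent inhibition. Incubation: 1 h at 37 °C. Dosing: 5 µM each compound, pools of ten, 50 µM per pool.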
# MMP13 inh: human MMP13 inhibitors, primary screen, biochemical, FRET peptide cleavage. Collagenase 3 (Homo sapiens), P45452. MMP-13 fTHP FRET cleavage, Mca fluorescence. inhibition, % at 4 µM. 0.07% of 65,000 active. AID 570, 2006;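 active = inhibition above the mean of compound-free control plate wells plus 3 SD, cut at about 14% in these data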;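 note: 0% = DMSO wells and 100% = wells with reference MMP-13 inhibitor after basal subtraction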
# DAT uptake mod: changed hDAT dopamine uptake under cocaine IC80, either direction, primary screen, cocaine antagonist project, cell-based, LLC-PK1 hDAT, [14C]-dopamine uptake, MLSMR. Sodium-dependent dopamine transporter (Homo sapiens), Q01959. LLC-PK1 hDAT cells, [14C]-dopamine uptake with cocaine IC80; actives deviate in either direction. B-score at 10 µM. 1.3% of 110,000 active;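 active = Z score or B-score, a plate-position-corrected score, falls beyond the plate's 99.7% confidence bounds, in either direction; inactive = both scores lie inside the 99.7% bounds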;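 note: scored against the spread of the other compound wells on the same plate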
# D1 mod: D1 CRE-luciferase signal change, two-sided – cell-based, HEK293 D1, dopamine EC30, D1 allosteric modulator project, primary screen; dopamine EC30 potentiation; actives deviate in either direction; D(1A) dopamine receptor (Homo sapiens), P21728; 5.9% of 58,000 active; B-score at 10 µM;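 active = luminescence count or its row- and column-corrected plate score outside the 99.7% band of the plate's sample wells, on either side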
# Target sequence (P21728 whole entry, looked up): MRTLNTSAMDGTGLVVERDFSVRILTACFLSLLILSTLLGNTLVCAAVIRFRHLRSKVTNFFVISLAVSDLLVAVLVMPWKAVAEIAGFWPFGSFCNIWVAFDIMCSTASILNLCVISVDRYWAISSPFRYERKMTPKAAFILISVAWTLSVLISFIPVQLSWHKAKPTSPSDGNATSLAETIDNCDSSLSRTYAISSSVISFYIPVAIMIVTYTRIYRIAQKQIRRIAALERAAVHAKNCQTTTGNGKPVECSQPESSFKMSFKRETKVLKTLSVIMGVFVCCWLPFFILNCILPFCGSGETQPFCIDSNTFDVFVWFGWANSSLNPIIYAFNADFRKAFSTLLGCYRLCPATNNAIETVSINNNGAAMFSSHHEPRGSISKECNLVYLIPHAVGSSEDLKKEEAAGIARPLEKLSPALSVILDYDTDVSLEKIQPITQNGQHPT
# Active calls of the source: *; i = inactive; x = no result given. The full list was thinned out, with hits kept by preference.
SMILES,Calb biofilm kill,AP ELISA ortho,MMP13 inh,DAT uptake mod,D1 mod
CNC(=O)c1ccsc1NC(=O)c1ccccc1,-10,7,3,1.2,17*
COc1ccccc1CCNC(=O)CCn1c(=O)oc2ccccc21,8,x,x,1.4,x
Cc1ccc(S(=O)(=O)c2cc3c(=O)n4cccc(C)c4nc3n(Cc3ccco3)c2=N)cc1C,-5,6,-86,x,1.6
CC(=Nc1cccc(O)c1)c1sc2ccccc2c1O,14,-1,8,-0.29,-4.3*
CCCCC(=O)Nc1ccc(Br)cn1,5,x,x,0.33,x
COc1cc(C)c(Cl)c(C)c1S(=O)(=O)NCc1ccc2c(c1)OCO2,-5,17,4,-1.3,-0.043
CCN1CCN(c2ccc(NC(=O)CCc3c(C)nc4c(-c5ccccc5)c(C)nn4c3C)cc2)CC1,x,x,x,2.5*,x
Cc1nc(SCC(=O)Nc2ccc(N3CCOCC3)cc2)nc(C)c1C,5,x,x,0.23,x
Nc1cccc(-c2nc3ccc(N)cc3s2)c1,3,8,i,1.3,-4.7*
O=C(O)C1=C[C@H](c2ccc(F)cc2)C[C@H](OCc2ccc(CO)cc2)O1,x,x,x,0.73,x
CC(C)(C)NC(=O)Nc1ccccc1C(N)=O,-3,11,5,-0.016,-4.3*
O=C(c1cccc(N2C(=O)C3CC=CCC3C2=O)c1)N1CCN(c2ccccc2)CC1 (stereo unspecified),8,14,-1,x,0.09
CCOC(=O)Cc1csc(NC(=O)c2cccs2)n1,5,22,3,0.072,-0.26
CCOC(=O)c1c(C)c(C(=O)N2CCc3ccccc3C2)c(C)n1CC,11,20,-3,2.5*,1.2
CC(C)(C)C(=O)Nc1ccc(-c2cn3ccsc3n2)cc1,3,16,4,x,-5.4*
CCOC(=O)Cc1csc(SCC(=O)c2c(N)n(CC(C)C)c(=O)n(C)c2=O)n1,9,1,1,-0.76,-3.9*
CCO/N=C(\C)c1c(O)c(CC)c(-c2ccccc2)n(-c2ccccc2)c1=O,4,x,x,2.7*,x
CCCCCCCC(=O)NC(Nc1ccc(S(N)(=O)=O)cc1)C(Cl)(Cl)Cl (stereo unspecified),x,x,x,-8.3*,x
OCCN1CCN(c2nc(-c3ccccc3)c3cc(Cl)ccc3n2)CC1,8,8,-15,0.66,0.59
C=CCn1c(CSCc2ccc(Cl)cc2)nnc1SCC(=O)NCc1ccccc1,x,x,x,2,x
O=C(NCc1cccnc1)c1cc(-c2ccccc2)on1,3,3,6,3.6*,0.21
NC(=O)c1ccsc1NC(=O)COc1ccccc1,-7,15,3,-0.21,1.2
CCCCNc1oc(-c2cccs2)nc1S(=O)(=O)c1ccccc1,5,x,x,1.5,x
COC(=O)c1c(CSc2ccc(C)c(C)c2)noc1C(=O)NCc1ccc(OC)cc1,x,x,x,-0.39,x
Cn1cnc2c(sc3nc(N4CCOCC4)c4c(c32)CC(C)(C)OC4)c1=O,12,10,-8,x,3.6*
SMILES,Calb biofilm kill,AP ELISA ortho,MMP13 inh,DAT uptake mod,D1 mod
COc1ccccc1-c1cc(C(F)(F)F)n2ncc(S(=O)(=O)c3ccccc3)c2n1,x,x,x,1.3,x
COc1ccc(-c2cc(C(F)(F)F)nc(SCC(=O)Nc3cc(C)on3)n2)cc1OC,-3,-5,-59,-0.34,24*
O=C(NC1=NCCS1)c1cc2ccccc2o1,5,5,-8,-0.44,-4.6*
COc1ccc(OC)c(N/C=C2/CCCCC2=O)c1,8,10,3,0.82,1.9
COc1ccccc1OCC(=O)c1[nH]c(C)c(C(C)=O)c1C,4,-7,1,1.2,-0.12
CCOC(=O)Cc1csc(NS(=O)(=O)c2ccccc2)n1,x,x,x,-0.12,x
COC(=O)C1(Cc2ccc(O)c(CC3OC3(C)C)c2)OC(=O)C(O)=C1c1ccc(O)cc1 (stereo unspecified),x,x,x,0.76,x
COc1cc(C(=O)NCCOc2cccc(C)c2)c(Br)c(OC)c1OC,x,x,x,2.1,x
COc1cccc(/C=N/NC(=O)CO/N=C(\C)c2cccs2)c1OC,8,x,x,3.2*,x
CC12CCC(C(=O)Nc3ncc([N+](=O)[O-])s3)(OC1=O)C2(C)C (stereo unspecified),11,x,x,-2.3,x
CCN1CCN(Cc2nc3c(c(=O)n(C)c(=O)n3C)n2CCc2ccccc2)CC1,3,12,4,-3*,0.49
COc1ccccc1-c1cc(C(=O)NC(C)C)no1,5,17,-6,0.0071,-3.2*
CCOC(=O)N1CCC(N2C(=O)c3ccccc3C2Nc2ccc3c(c2)OCCO3)CC1 (stereo unspecified),5,17,4,-0.57,-3.1*
Cc1ccc(C(=O)C(OC(=O)CN2C(=O)c3ccccc3C2=O)c2ccccc2)cc1C (stereo unspecified),x,x,x,-0.48,x
COC(C/C=C\[C@H](O)[C@@H](C)OCc1ccccc1)OC,x,x,x,-0.25,x
COCC(C)Nc1ncnc2c1cnn2-c1ccc(Cl)cc1 (stereo unspecified),1,x,-28,2.7*,x
N=c1c2c(n(Cc3cccc(Cl)c3)c3c1CCC3)CCCC2,3,x,x,-9.3*,x
CCCCn1c(CCC(=O)O)nc2c1c(=O)[nH]c(=O)n2CCC,x,x,x,0.71,x
CC(=O)NC(C)C(c1cccs1)N1CCN(c2ccccc2)CC1 (stereo unspecified),-1,11,3,-0.79,-0.95*
O=C1CN(C(=O)COC(=O)c2ccccc2NCc2ccco2)c2ccccc2N1,x,x,x,-1.6,x
O=C(CSc1nnc(-c2cccnc2)n1Cc1ccccc1)NCc1ccccc1,6,x,x,-0.28,x
O=C(Nc1ccc(CN2CCOCC2)cc1)c1cc2ccccc2o1,5,8,0,1.3,-4.9*
CCN(C(=O)c1cc2ccccc2oc1=O)c1ccccc1,-3,x,x,-1.4,x
O=C(CCCNS(=O)(=O)c1cccc2nsnc12)NCc1ccccc1,3,11,6,1.6,-0.085
O=C(O)c1ccc2c(c1)[C@@H]1C=CC[C@@H]1[C@H](c1ccccn1)N2,7,5,3,-0.46,-3.8*
CCc1nn2cc(-c3ccccc3)nc2s1,-7,2,0,-0.54,-8.3*
COc1ccccc1-c1nc(SCC(=O)O)n[nH]1,2,-12,-2,0.87,0.3
O=C(c1ccc(Cl)c(F)c1F)N1CCOCC1,9,x,x,1.7,x

# Screens as filed in PubChem BioAssay.
